The values that follow come from ChEMBL document CHEMBL4041488, “Structural Characterization and Assessment of the Cytotoxicity of 2,3-Dihydro-1H-indene Derivatives and Coumarin Glucosides from the Bark of Streblus indicus” (J Nat Prod, 2016).

A value given as a limit tells only on which side of the number the result lay.

One assay deals with A549. Nature of the assay: Cytotoxicity against human A549 cells assessed as reduction in cell viability after 48 hrs by MTT assay. The format is functional, cell-based. The following applies: A549, 48 h. The essentials:
(§1)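 1 × 10^4 cells per well, pre-incubated 12 h at 37 °C under 5% CO2, then exposed to serial dilutions of compound (paclitaxel as reference) for 48 h. MTT reagent (5 mg/mL) added for a further 4 h, formazan dissolved in DMSO, absorbance read at 570 nm. Three independent experiments, each in triplicate; IC50 from sigmoid curve fitting.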

The test system of a further assay is MCF7. The assay can be described thus: Cytotoxicity against human MCF7 cells assessed as reduction in cell viability after 48 hrs by MTT assay. The format is functional, cell-based. The following applies: MCF7, 48 h. An outline of the steps:
as §1

`COc1cc2ccc(=O)oc2cc1O[C@@H]1O[C@H](COC(=O)c2cc(OC)c(O[C@@H]3O[C@H](CO)[C@@H](O)[C@H](O)[C@H]3O)c(OC)c2)[C@@H](O)[C@H](O)[C@H]1O`: the half-maximal inhibitory concentration (IC50) in the assay on A549 and in the assay on MCF7 was above 10 µM in each case.

For `COC(=O)C[C@@H]1c2c(-c3ccc(O)cc3OC)cc(O)c(O)c2C[C@@H]1C(C)(C)O`, the IC50 with A549 amounted to 5.6 µM; in the assay on MCF7, 6.7 µM.

Consider `COc1cc(C(=O)OC[C@H]2O[C@@H](Oc3ccc4ccc(=O)oc4c3)[C@H](O)[C@@H](O)[C@@H]2O)cc(OC)c1O`, for which the IC50 in the assay with A549 and in the assay with MCF7 was above 10 µM throughout.

On to `COc1cc2ccc(=O)oc2cc1O[C@@H]1O[C@H](COC(=O)CCc2cc(OC)c(O[C@@H]3O[C@H](CO)[C@@H](O)[C@H](O)[C@H]3O)c(OC)c2)[C@@H](O)[C@H](O)[C@H]1O`, for which the IC50 in the assay with A549 and in the assay with MCF7 was above 10 µM each time.

Regarding `COc1cc(C(=O)OC[C@H]2O[C@@H](Oc3cc4oc(=O)ccc4cc3OC)[C@H](O)[C@@H](O)[C@@H]2O)ccc1O[C@@H]1O[C@H](CO)[C@@H](O)[C@H](O)[C@H]1O`, the IC50 with A549 and with MCF7 was above 10 µM each time.

For `COc1cc(O)ccc1C(=O)C[C@@H]1c2ccc(O)c(O)c2C[C@H]1C(C)(C)O`, the IC50 worked out at 2.2 µM in the assay with A549 and 3.3 µM in the assay with MCF7.

`COC(=O)C[C@@H]1c2c(-c3ccc(O)cc3OC)cc(O)c(O)c2C[C@H]1C(C)(C)O`: the IC50 in the assay on A549 is 6 µM; in the assay on MCF7, 7.2 µM.

Regarding `COc1cc(O)ccc1C(=O)C[C@H]1c2ccc(O)c(O)c2C[C@@H]1C(C)(C)O`, the figures for the IC50 with A549 and in the assay with MCF7 were 2.5 µM and 3.9 µM, respectively.

Usually IC50 stands for the concentration at which inhibition is half-maximal.
